In ChEMBL document CHEMBL2163244, “Structure-guided design, synthesis and biological evaluation of novel DNA ligase inhibitors with in vitro and in vivo anti-staphylococcal activity” (Bioorg Med Chem Lett, 2012):
≈ marks a conversion by molar mass, not a printed value. Calls of active or inactive are those of the source. The calls are words filed in the database; no cut-off is given here.

Assays:
[1] = test system: Escherichia coli; experiment: Antibacterial activity against tolC/rfaC-deficient Escherichia coli; assay type: functional
[2] = target: DNA ligase 1 (Homo sapiens) (UniProt P18858); experiment: Inhibition of human DNA Ligase 1 at 25 uM
DNA ligase 1 (Homo sapiens), sequence (P18858 whole entry): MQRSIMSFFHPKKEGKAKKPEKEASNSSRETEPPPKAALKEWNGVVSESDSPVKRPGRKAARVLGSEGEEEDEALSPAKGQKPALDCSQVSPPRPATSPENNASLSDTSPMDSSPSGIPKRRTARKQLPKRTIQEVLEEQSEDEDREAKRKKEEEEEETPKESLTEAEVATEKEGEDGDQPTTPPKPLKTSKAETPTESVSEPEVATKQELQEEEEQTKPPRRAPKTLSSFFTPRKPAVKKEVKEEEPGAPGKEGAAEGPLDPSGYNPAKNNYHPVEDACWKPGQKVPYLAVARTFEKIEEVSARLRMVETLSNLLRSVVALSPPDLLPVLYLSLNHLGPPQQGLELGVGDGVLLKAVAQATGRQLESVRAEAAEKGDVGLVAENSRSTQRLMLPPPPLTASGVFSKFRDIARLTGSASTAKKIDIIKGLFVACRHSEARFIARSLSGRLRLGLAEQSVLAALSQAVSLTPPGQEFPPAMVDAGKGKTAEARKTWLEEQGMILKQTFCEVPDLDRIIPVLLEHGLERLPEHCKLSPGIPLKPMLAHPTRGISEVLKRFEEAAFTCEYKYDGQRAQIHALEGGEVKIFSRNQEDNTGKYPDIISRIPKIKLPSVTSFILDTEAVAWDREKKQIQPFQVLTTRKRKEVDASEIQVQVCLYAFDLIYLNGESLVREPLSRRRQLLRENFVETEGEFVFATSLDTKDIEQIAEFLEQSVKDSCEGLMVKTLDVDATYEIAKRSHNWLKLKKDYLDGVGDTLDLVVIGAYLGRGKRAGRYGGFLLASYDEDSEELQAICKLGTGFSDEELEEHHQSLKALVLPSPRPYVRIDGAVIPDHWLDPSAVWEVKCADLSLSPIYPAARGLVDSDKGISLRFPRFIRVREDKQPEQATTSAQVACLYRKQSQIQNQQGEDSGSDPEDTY

[3] = test system: Escherichia coli; experiment: Antibacterial activity against tolC/rfaC-deficient Escherichia coli harboring ligA251 mutant; assay type: functional
Summary of the method: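 MIC read-out. The E. coli strain carries only the ligA251 allele (L15F exchange), which gives more than 20-fold reduced ligation activity and sensitizes it to LigA inhibitors.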

[4] = Inhibition of Escherichia coli NAD-dependent DNA ligase
[5] = target: DNA ligase (Staphylococcus aureus, UniProt Q9AIU7); experiment: Inhibition of Staphylococcus aureus NAD-dependent DNA ligase
DNA ligase, sequence (Q9AIU7 whole entry): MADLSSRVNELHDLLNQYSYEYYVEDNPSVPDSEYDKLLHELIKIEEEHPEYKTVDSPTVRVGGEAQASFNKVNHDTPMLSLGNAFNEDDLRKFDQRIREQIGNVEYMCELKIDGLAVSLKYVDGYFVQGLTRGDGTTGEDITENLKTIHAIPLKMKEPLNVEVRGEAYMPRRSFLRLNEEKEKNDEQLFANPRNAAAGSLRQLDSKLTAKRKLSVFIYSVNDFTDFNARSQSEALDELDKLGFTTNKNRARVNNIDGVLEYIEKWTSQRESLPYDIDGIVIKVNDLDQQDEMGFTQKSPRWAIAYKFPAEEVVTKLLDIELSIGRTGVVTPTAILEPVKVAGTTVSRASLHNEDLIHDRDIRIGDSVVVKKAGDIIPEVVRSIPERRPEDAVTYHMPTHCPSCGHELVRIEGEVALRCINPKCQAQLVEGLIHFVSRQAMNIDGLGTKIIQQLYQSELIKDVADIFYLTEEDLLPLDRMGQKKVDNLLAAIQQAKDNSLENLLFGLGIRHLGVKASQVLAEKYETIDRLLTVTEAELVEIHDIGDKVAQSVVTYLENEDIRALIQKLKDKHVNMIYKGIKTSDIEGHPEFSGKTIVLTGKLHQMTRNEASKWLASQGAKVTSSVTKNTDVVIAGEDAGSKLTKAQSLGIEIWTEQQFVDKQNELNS

[6] = target: T1, Dihydrofolate reductase (Homo sapiens) (UniProt P00374); experiment: Inhibition of human DHFR at 25 uM
T1 sequence (whole entry): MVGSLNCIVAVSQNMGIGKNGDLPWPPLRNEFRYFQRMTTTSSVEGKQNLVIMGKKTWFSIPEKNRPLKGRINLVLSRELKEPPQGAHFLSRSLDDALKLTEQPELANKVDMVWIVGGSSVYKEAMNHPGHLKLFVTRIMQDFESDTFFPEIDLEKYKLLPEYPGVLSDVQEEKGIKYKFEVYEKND

[7] = test system: Enterococcus faecalis; experiment: Antibacterial activity against Enterococcus faecalis ATCC 29212 by CLSI dilution method; assay type: functional
[8] = target: T1, Dihydrofolate reductase (Homo sapiens); experiment: Inhibition of human DHFR
[9] = Terminal half life in mouse at 10 mg/kg, sc; assay type: ADME, organism-based; parameters: dose 10 mg/kg, route subcutaneous; conditions: in vivo, read-out: beta t1/2 (converted)
[10] = test system: Staphylococcus aureus; experiment: Antibacterial activity against […]-sensitive Staphylococcus aureus DM 11823; assay type: functional
[11] = test system: Staphylococcus aureus; experiment: Antibacterial activity against wild type Staphylococcus aureus ATCC 29213 by CLSI dilution method; assay type: functional
[12] = Fraction unbound in rat plasma at 0.1 mg/kg, iv and 1 mg/kg, po; assay type: ADME, organism-based
[13] = Oral bioavailability in rat at 1 mg/kg; assay type: ADME, organism-based; conditions: in vivo
[14] = test system: Haemophilus influenzae; experiment: Antibacterial activity against wild type Haemophilus influenzae A921 by CLSI dilution method; assay type: functional
[15] = test system: Pseudomonas aeruginosa; experiment: Antibacterial activity against Pseudomonas aeruginosa ATCC 27853 by CLSI dilution method; assay type: functional
[16] = test system: Clostridioides difficile; experiment: Antibacterial activity against Clostridium difficile ATCC A1148 by CLSI dilution method; assay type: functional
[17] = test system: Enterococcus faecium; experiment: Antibacterial activity against Enterococcus faecium A949 by CLSI dilution method; assay type: functional
[18] = test system: Streptococcus pneumoniae; experiment: Antibacterial activity against Streptococcus pneumoniae ATCC 49619 by CLSI dilution method; assay type: functional
[19] = test system: Acinetobacter baumannii; experiment: Antibacterial activity against Acinetobacter baumannii T6474 by CLSI dilution method; assay type: functional
[20] = Cmax in rat at 1 mg/kg, po; assay type: ADME, organism-based; parameters: dose 1 mg/kg, route oral; conditions: in vivo
[21] = Total plasma clearance in rat at 0.1 mg/kg, iv and 1 mg/kg, po; assay type: ADME, organism-based
Summary of the method: (§1)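 Rat intravenous PK: 0.1 mg/kg dose in 5% DMSO/28.5% HPBCD in water. Total plasma clearance is in mL/min/kg. Volume of distribution at steady state is in L/kg.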

[22] = test system: Streptococcus pneumoniae; experiment: Antibacterial activity against wild type Streptococcus pneumoniae A-216 by CLSI dilution method; assay type: functional
[23] = target: Cytochrome P450 3A4 (Homo sapiens, UniProt P08684); experiment: Inhibition of human CYP3A4; assay type: ADME
Cytochrome P450 3A4, sequence (P08684 whole entry): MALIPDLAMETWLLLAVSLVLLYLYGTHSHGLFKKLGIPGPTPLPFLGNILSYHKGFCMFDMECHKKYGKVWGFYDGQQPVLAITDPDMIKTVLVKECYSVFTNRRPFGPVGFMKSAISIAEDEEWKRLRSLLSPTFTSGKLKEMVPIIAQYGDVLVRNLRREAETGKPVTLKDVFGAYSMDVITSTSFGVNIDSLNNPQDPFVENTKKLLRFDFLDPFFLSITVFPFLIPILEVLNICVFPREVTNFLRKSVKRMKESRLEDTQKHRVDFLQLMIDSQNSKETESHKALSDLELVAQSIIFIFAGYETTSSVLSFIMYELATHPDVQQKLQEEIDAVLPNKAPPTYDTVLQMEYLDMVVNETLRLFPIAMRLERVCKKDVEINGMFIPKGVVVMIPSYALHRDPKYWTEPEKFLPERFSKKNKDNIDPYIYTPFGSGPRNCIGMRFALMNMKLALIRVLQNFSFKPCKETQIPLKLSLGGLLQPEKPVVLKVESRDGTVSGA

[24] = test system: Escherichia coli; experiment: Antibacterial activity against Escherichia coli ATCC 25922 by CLSI dilution method; assay type: functional
[25] = AUC (0 to 24 hrs) in mouse at 10 mg/kg, sc; assay type: ADME, organism-based; parameters: time < 24 hr, dose 10 mg/kg, route subcutaneous; conditions: plasma
[26] = AUC (0 to infinity) in rat at 0.1 mg/kg, iv; assay type: ADME, organism-based; parameters: time infinity, dose 0.1 mg/kg, route intravenous; conditions: plasma; summary of the method: as §1
[27] = Selectivity ratio of IC50 for Streptococcus pneumoniae NAD-dependent DNA ligase to IC50 for Staphylococcus aureus NAD-dependent DNA ligase
[28] = test system: Staphylococcus aureus; experiment: Antibacterial activity against Staphylococcus aureus ATCC 25923 by CLSI dilution method; assay type: functional
[29] = Intrinsic clearance in rat hepatocytes measured per 10^6 cells; assay type: ADME, cell-based, Hepatocyte; conditions: read-out: CLH
[30] = Intrinsic clearance in rat liver microsomes; assay type: ADME, Microsome; conditions: read-out: CLH
[31] = test system: Staphylococcus aureus; experiment: Antibacterial activity against Staphylococcus aureus A798 by CLSI dilution method; assay type: functional
[32] = test system: Rattus norvegicus; experiment: fAUC (0 to infinity) in rat at 0.1 mg/kg, iv; assay type: ADME, organism-based; parameters: dose 0.1 mg/kg, route intravenous; conditions: in vivo; summary of the method: as §1
[33] = test system: Saccharomyces cerevisiae; experiment: Antifungal activity against Saccharomyces cerevisiae A136 expressing ATP-dependent DNA ligase by CLSI dilution method; assay type: functional
[34] = target: DNA ligase 1 (Homo sapiens) (UniProt P18858); experiment: Inhibition of human DNA Ligase 1
[35] = test system: Staphylococcus aureus; experiment: Antibacterial activity against Staphylococcus aureus ATCC 25923 by CLSI dilution method in presence of 50% human serum; assay type: functional
Summary of the method: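 MIC determined in the presence of 50% human serum.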

[36] = Volume of distribution at steady state in rat at 0.1 mg/kg, iv and 1 mg/kg, po; assay type: ADME, organism-based; conditions: in vivo, read-out: Vdss; summary of the method: as §1
[37] = target: Cytochrome P450 2C9 (Homo sapiens, UniProt P11712); experiment: Inhibition of human CYP2C9; assay type: ADME
Cytochrome P450 2C9, sequence (P11712 whole entry): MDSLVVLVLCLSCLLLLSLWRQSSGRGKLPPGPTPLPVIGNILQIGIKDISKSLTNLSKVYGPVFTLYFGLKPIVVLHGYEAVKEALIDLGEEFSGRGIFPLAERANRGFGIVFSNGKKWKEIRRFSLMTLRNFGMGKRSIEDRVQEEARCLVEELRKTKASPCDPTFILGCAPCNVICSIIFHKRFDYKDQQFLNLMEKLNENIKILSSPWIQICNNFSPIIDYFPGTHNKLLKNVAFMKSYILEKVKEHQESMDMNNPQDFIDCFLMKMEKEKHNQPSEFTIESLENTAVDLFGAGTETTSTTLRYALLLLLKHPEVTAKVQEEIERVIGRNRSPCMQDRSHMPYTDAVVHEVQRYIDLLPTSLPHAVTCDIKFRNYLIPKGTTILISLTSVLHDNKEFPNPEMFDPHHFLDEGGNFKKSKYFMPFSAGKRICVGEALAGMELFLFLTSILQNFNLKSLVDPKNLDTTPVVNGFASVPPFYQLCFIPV

[38] = test system: Moraxella catarrhalis; experiment: Antibacterial activity against Moraxella catarrhalis A894 by CLSI dilution method; assay type: functional
[39] = test system: Rattus norvegicus; experiment: fAUC (0 to 24 hrs) in rat at 1 mg/kg, po; assay type: ADME, organism-based; parameters: dose 1 mg/kg, route oral; conditions: in vivo
[40] = target: Cytochrome P450 2D6 (Homo sapiens, UniProt P10635); experiment: Inhibition of human CYP2D6; assay type: ADME
Cytochrome P450 2D6, sequence (P10635 whole entry): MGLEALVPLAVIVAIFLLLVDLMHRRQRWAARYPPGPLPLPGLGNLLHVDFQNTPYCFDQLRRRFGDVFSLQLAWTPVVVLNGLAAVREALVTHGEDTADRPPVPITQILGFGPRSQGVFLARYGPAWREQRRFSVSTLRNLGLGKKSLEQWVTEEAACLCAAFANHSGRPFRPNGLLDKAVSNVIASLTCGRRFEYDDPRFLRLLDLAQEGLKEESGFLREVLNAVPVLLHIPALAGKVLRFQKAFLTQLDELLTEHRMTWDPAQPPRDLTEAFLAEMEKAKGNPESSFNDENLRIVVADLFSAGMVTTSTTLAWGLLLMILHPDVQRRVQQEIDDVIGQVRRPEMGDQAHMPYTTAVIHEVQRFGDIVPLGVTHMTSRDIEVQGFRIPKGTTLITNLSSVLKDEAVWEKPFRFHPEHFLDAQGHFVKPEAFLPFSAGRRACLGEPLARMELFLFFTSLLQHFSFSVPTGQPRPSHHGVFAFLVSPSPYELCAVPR

[41] = test system: Klebsiella pneumoniae; experiment: Antibacterial activity against Klebsiella pneumoniae T6474 by CLSI dilution method; assay type: functional
[42] = Cmax in mouse at 10 mg/kg, sc; assay type: ADME, organism-based; parameters: dose 10 mg/kg, route subcutaneous; conditions: in vivo
[43] = Fraction unbound in mouse plasma at 10 mg/kg, sc; assay type: ADME, organism-based; parameters: dose 10 mg/kg, route subcutaneous
[44] = AUC (0 to 24 hrs) in rat at 1 mg/kg, po; assay type: ADME, organism-based; parameters: time < 24 hr, dose 1 mg/kg, route oral; conditions: plasma
[45] = test system: Staphylococcus aureus; experiment: Bacteriostatic activity against […]-sensitive Staphylococcus aureus DM 11823 in mouse neutropenic thigh infection model at 100 mg/kg, sc administered 2 hrs post infection measured after 24 hrs; assay type: functional, organism-based; parameters: dose 100 mg/kg
Summary of the method: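 Neutropenic murine thigh infection with a quinolone-sensitive laboratory descendant of S. aureus DSM 11823. Inoculum 2×10^3 cfu given i.m. Compound given once at 100 mg/kg s.c., 2 h post-infection, in 5% DMSO/15% Solutol HS15 in water. Bacterial burden assessed 24 h after infection.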

[46] = Terminal half life in rat at 0.1 mg/kg, iv and 1 mg/kg, po; assay type: ADME, organism-based; conditions: in vivo, read-out: beta t1/2 (converted)
[47] = Inhibition of Streptococcus pneumoniae NAD-dependent DNA ligase assessed as equilibrium dissociation constant
[48] = test system: Escherichia coli; experiment: Antibacterial activity against tolC/rfaC-deficient Escherichia coli harboring ligA251 mutant and pECLigA; assay type: functional
Summary of the method: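 MIC read-out. The strain is the isogenic ligA251 E. coli strain, over-producing wild-type LigA from plasmid pECLigA, which gives high ligation activity.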

Question: With `COc1nc2nc(N)nc(N)c2nc1C` as the molecule, how does the MIC [1] read?
Answer: > 16 µg/mL

Question: What about the inhibition [2] of the same molecule?
Answer: inactive

Question: What about the MIC [3] of the same molecule?
Answer: 2 µg/mL (≈ 9.7 µM)

Question: And the IC50 [4]?
Answer: 25000 nM

Question: What about the IC50 [5] of the same molecule?
Answer: 2500 nM

Question: And the inhibition [6]?
Answer: inactive

Question: Which results are given for `NC(=O)c1cc2cc(Br)c(C(F)(F)F)nc2nc1N`?
Answer: MIC [7]: 8 µg/mL (≈ 23.9 µM); inhibition [8]: inactive; half-life [9]: 174 min; MIC [10]: 0.5 µg/mL (≈ 1.49 µM); MIC [11]: 1 µg/mL (≈ 2.98 µM); fraction unbound [12]: 0.14; bioavailability [13]: 80%; MIC [1]: 2 µg/mL (≈ 5.97 µM); MIC [14]: 0.125 µg/mL (≈ 0.373 µM); MIC [15]: > 32 µg/mL; MIC [16]: 8 µg/mL (≈ 23.9 µM); MIC [17]: > 32 µg/mL; MIC [18]: 16 µg/mL (≈ 47.7 µM); MIC [19]: > 32 µg/mL; MIC [3]: 0.063 µg/mL (≈ 0.188 µM); IC50 [4]: 300 nM; Cmax [20]: 410 ng/mL; clearance [21]: 11 mL/min/kg; MIC [22]: 2 µg/mL (≈ 5.97 µM); IC50 [23]: > 50 µM; MIC [24]: > 32 µg/mL; AUC(0-t) at 24 h [25]: 84500 ng·h/mL; AUC(0-inf) [26]: 150 ng·h/mL; Ratio IC50 [27]: 2; MIC [28]: 1 µg/mL (≈ 2.98 µM); hepatocyte CLint [29]: 1.8 µL/min/1e6 cells; microsomal CLint [30]: 20 µL/min/mg; MIC [31]: 1 µg/mL (≈ 2.98 µM); fAUC [32]: 0.021 mg·h/L; MIC [33]: > 32 µg/mL; inhibition [34]: inactive; MIC [35]: 2 µg/mL; Vd [36]: 0.71 L/kg; IC50 [37]: > 50 µM; MIC [38]: 8 µg/mL (≈ 23.9 µM); fAUC [39]: 0.171 mg·h/L; IC50 [40]: > 50 µM; MIC [41]: > 32 µg/mL; Cmax [42]: 7050 ng/mL; fraction unbound [43]: 0.046; AUC(0-t) at 24 h [44]: 1220 ng·h/mL; Activity [45]: Active; half-life [46]: 138 min

Question: What does the source list for `Nc1cc(-c2nc3ccccc3[nH]2)n[nH]c1=O`?
Answer: MIC [1]: > 16 µg/mL; MIC [3]: 8 µg/mL (≈ 35.2 µM); IC50 [4]: > 25000 nM; IC50 [5]: 2500 nM; Kd [47]: 20000 nM; MIC [48]: 16 µg/mL (≈ 70.4 µM)

Question: Which inhibition [8] does the source give for `CC(C)(OCc1ccccc1)c1nc2nc(N)c(C(N)=O)cc2cc1Br` here?
Answer: inactive

Question: And the MIC [11]?
Answer: > 16 µg/mL

Question: What about the MIC [1] of the same molecule?
Answer: > 16 µg/mL

Question: And the MIC [14]?
Answer: > 16 µg/mL

Question: And the MIC [3]?
Answer: 8 µg/mL (≈ 19.3 µM)

Question: What about the IC50 [4] of the same molecule?
Answer: > 5000 nM

Question: What about the MIC [22] of the same molecule?
Answer: > 16 µg/mL

Question: And the inhibition [34]?
Answer: inactive

Question: And the Kd [47]?
Answer: 4310 nM

Question: Which results are given for `NC(=O)c1cc2c(-c3ccccc3)cc(C(F)(F)F)nc2nc1N`?
Answer: inhibition [8]: inactive; MIC [11]: > 16 µg/mL; MIC [1]: 32 µg/mL (≈ 96.3 µM); MIC [14]: 8 µg/mL (≈ 24.1 µM); MIC [3]: 0.5 µg/mL (≈ 1.5 µM); IC50 [4]: 2500 nM; MIC [22]: > 16 µg/mL; inhibition [34]: inactive; Kd [47]: 237 nM

Question: What does the source list for `CCc1cc2cc(C(N)=O)c(N)nc2nc1C(F)(F)F`?
Answer: inhibition [8]: inactive; MIC [11]: 4 µg/mL (≈ 14.1 µM); MIC [1]: 8 µg/mL (≈ 28.1 µM); MIC [14]: 2 µg/mL (≈ 7.04 µM); MIC [3]: 0.25 µg/mL (≈ 0.88 µM); IC50 [4]: 600 nM; MIC [22]: > 16 µg/mL; inhibition [34]: inactive; Kd [47]: 75 nM

Question: Which inhibition [8] does the source give for `NC(=O)c1cc2cc(Br)c(C3CCCC3)nc2nc1N` here?
Answer: inactive

Question: And the MIC [11]?
Answer: > 16 µg/mL

Question: And the MIC [1]?
Answer: > 16 µg/mL

Question: What about the MIC [14] of the same molecule?
Answer: > 16 µg/mL

Question: And the MIC [3]?
Answer: 4 µg/mL (≈ 11.9 µM)

Question: What about the IC50 [4] of the same molecule?
Answer: 500 nM

Question: And the MIC [22]?
Answer: > 16 µg/mL

Question: And the inhibition [34]?
Answer: inactive

Question: And the Kd [47]?
Answer: 184 nM
